Measurements taken from ChEMBL document CHEMBL3102711 (Eur J Med Chem, 2014).
Activity calls are given as the source filed them. The calls are words filed in the database; no cut-off is given here.

What was measured:
[1] = Antiproliferative activity against human MUTU-I cells after 24 hrs by Alamar blue assay; assay type: functional, cell-based
[2] = (§1) Antiproliferative activity against human DG75 cells after 72 hrs by Alamar blue assay; assay type: functional, cell-based; settings: DG-75, 72 h
[3] = (§2) Antiproliferative activity against human MUTU-I cells at 10 uM after 24 hrs by Alamar blue assay; assay type: functional
How it was run: (§3)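 Cells were treated with a single 10 µM dose for 24 h. PBMCs came from healthy-donor blood by Ficoll density separation and were kept in IMDM with 10% FBS. Viability was read by Alamar Blue fluorescence (590 nm, ex 544 nm) against untreated cells. Three independent experiments were run, with a Student's t-test against vehicle.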

[4] = Antiproliferative activity against human DG75 cells at 10 uM after 72 hrs by Alamar blue assay; assay type: functional, DG-75
PBMC = test: Antiproliferative activity against human PBMC at 10 uM after 24 hrs by Alamar blue assay; assay type: cell-based; how it was run: as §3
DG-75 [5] = test: Antiproliferative activity against human DG75 cells at 10 uM after 24 hrs by Alamar blue assay
MUTU-I [6] = test: as §2; assay type: functional; how it was run: as §3
[7] = (§4) Induction of apoptosis in human MUTU-I cells assessed as accumulation at pre-G1 phase at 10 uM after 24 hrs using propidium iodide staining by FACS analysis; assay type: functional
How it was run: (§5)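 Cells (7.5×10^5 per 5 mL) were treated, then washed in cold PBS and fixed overnight at 4 °C in 70% ethanol. They were stained with RNase A and propidium iodide for 30 min at 37 °C in the dark. Flow cytometry counted 10,000 gated cells, and the pre-G1 fraction was scored.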

HL-60 [8] = test: Induction of apoptosis in human HL60 cells expressing p-glycoprotein; assay type: functional, cell-based
HL-60 [9] = test: Induction of apoptosis in human HL60 cells expressing BCRP; assay type: functional, cell-based
HL-60 [10] = test: Induction of apoptosis in human HL60 cells; assay type: functional, cell-based
MUTU-I [11] = test: Induction of apoptosis in human MUTU-I cells assessed as activation of caspase 3 and 7 at 10 uM after 8 hrs by Apotox-Glo Triplex assay; assay type: functional, cell-based
How it was run: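 Cells were seeded at 10,000/well and treated at 10 µM for 8 h. Caspase-Glo reagent (Apotox-Glo Triplex) was added, followed by brief orbital shaking and 30 min at room temperature, then a luminescence read. Vinblastine 100 nM was the positive control, with a Student's t-test against vehicle.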

MUTU-I [12] = test: as §4; assay type: functional; how it was run: as §5
DG-75 [13] = test: as §1; assay type: functional, cell-based

Compound | EC50 [1] [µM] | EC50 [2] [µM] | further results
CCNCC1CC2c3ccccc3C1c1ccccc12 (stereo unspecified) | > 100 | > 100 | –
Clc1ccc(COC(Cn2ccnc2)c2ccc(Cl)cc2Cl)c(Cl)c1 (stereo unspecified) [MICONAZOLE] | – | – | Activity [3]: >90%; Activity [4]: >90%
O=C(/C=C/c1c2ccccc2cc2ccccc12)N1CCCC1 | 18.7 | 32.5 | –
Clc1ccc(N2CCN(CC3CC4c5ccccc5C3c3ccccc34)CC2)cc1 (stereo unspecified) | > 100 | > 100 | –
CCN(CC)CC1C2c3ccccc3C(c3ccccc32)C1CN(CC)CC (stereo unspecified) | 65 | 51.8 | –
CCOC(=O)/C=C/C12c3ccccc3C(CC1C#N)c1ccccc12 (stereo unspecified) | 45.6 | > 100 | –
Cc1ccc(N2CCN(C(=O)/C=C/c3c4ccccc4cc4ccccc34)CC2)cc1 | 38.5 | > 100 | –
CC[C@]1(O)C[C@@H]2CN(CCc3c([nH]c4ccccc34)[C@@](C(=O)OC)(c3cc4c(cc3OC)N(C)[C@H]3[C@@](O)(C(=O)OC)[C@H](OC(C)=O)[C@]5(CC)C=CCN6CC[C@]43[C@@H]65)C2)C1 [VINBLASTINE] | – | – | Activity (PBMC): Non-toxic; Activity (DG-75 [5]): Active; Activity (MUTU-I [6]): Active; Activity [7]: 52.89%
CNC(=O)CCC12c3ccccc3C(CC1C#N)c1ccccc12 (stereo unspecified) | > 100 | > 100 | –
N#C/C=C/c1c2ccccc2cc2ccccc12 | 21.2 | > 100 | –
COC(=O)C(Cc1ccc(O)cc1)NC(=O)C1CC2c3ccccc3C1c1ccccc12 (stereo unspecified) | 63 | 54.6 | –
CCOC(=O)CCC12c3ccccc3C(CC1C#N)c1ccccc12 (stereo unspecified) | 29.3 | > 100 | –
N#CC1CC2c3ccccc3C1(/C=N/O)c1ccccc12 (stereo unspecified) | 20.4 | > 100 | –
COC(=O)C(CC(C)C)NC(=O)C1CC2c3ccccc3C1c1ccccc12 (stereo unspecified) | > 100 | – | –
CCOC(=O)/C=C/c1c2ccccc2cc2ccccc12 | 27.1 | > 100 | –
CC(=O)/C=C/c1c2ccccc2cc2ccccc12 | 21.8 | 7.6 | –
CN(CC1CC2c3ccccc3C1c1ccccc12)C1CCCCC1 (stereo unspecified) | 23 | 35.5 | Activity (HL-60 [8]): inactive; Activity (HL-60 [9]): inactive; Activity (HL-60 [10]): inactive
CCOC(=O)N1CCN(C(=O)/C=C/c2c3ccccc3cc3ccccc23)CC1 | 5.4 | 11.6 | Activity (HL-60 [8]): Active; Activity (PBMC): Non-toxic; Activity (MUTU-I [11]): Active; Activity (DG-75 [5]): Active; Activity (MUTU-I [6]): Active; Activity (HL-60 [9]): Active; Activity [7]: 54.7%; Activity (HL-60 [10]): Active
CN(CC1=CC2c3ccccc3C1c1ccccc12)C1CCCCC1 | 73.3 | > 100 | –
CN1CCN(C(=O)/C=C/c2c3ccccc3cc3ccccc23)CC1 | 7.6 | 62.1 | Activity (HL-60 [8]): inactive; Activity (PBMC): Non-toxic; Activity (MUTU-I [11]): inactive; Activity (HL-60 [9]): inactive; Activity (MUTU-I [12]): inactive; Activity (HL-60 [10]): inactive
CCOC(=O)C1=CC2c3ccccc3C1c1ccccc12 | > 100 | – | Activity (DG-75 [13]): inactive
c1ccc2c(c1)C1CC(CN3CCCCC3)C2c2ccccc21 (stereo unspecified) | 65.6 | 69.9 | –
c1ccc2c(c1)C1CC(CN3CCOCC3)C2c2ccccc21 (stereo unspecified) | 23.5 | 8.8 | –
CCOC(=O)C1C2c3ccccc3C(c3ccccc32)C1C(=O)OCC (stereo unspecified) | 89.4 | > 100 | –
CCN(CC)C(=O)O/N=C/C12c3ccccc3C(CC1C#N)c1ccccc12 (stereo unspecified) | 28.4 | 3.1 | Activity (HL-60 [8]): inactive; Activity (PBMC): Non-toxic; Activity (MUTU-I [11]): inactive; Activity (HL-60 [9]): inactive; Activity (MUTU-I [12]): inactive; Activity (HL-60 [10]): inactive
CN(C)C(=O)/C=C/c1c2ccccc2cc2ccccc12 | 24.9 | > 100 | –
CNCC12c3ccccc3C(CC1C#N)c1ccccc12 (stereo unspecified) | > 100 | > 100 | –

Compound | EC50 [1] [µM] | EC50 [2] [µM] | further results
N#CC1CC2c3ccccc3C1(CO)c1ccccc12 (stereo unspecified) | > 100 | > 100 | –
CN1CCN(C(=O)C2CC3c4ccccc4C2c2ccccc23)CC1 (stereo unspecified) | > 100 | – | –
N#CC1CC2c3ccccc3C1(C=O)c1ccccc12 (stereo unspecified) | 31.7 | > 100 | –
CNC(=O)/C=C/c1c2ccccc2cc2ccccc12 | 62.5 | > 100 | –
O=C(O)C1C2c3ccccc3C(c3ccccc32)C1C(=O)O (stereo unspecified) | > 100 | – | –
O=[N+]([O-])c1ccc(/C=C/c2c3ccccc3cc3ccccc23)cc1 | 8.8 | > 100 | –
N#C/C=C/C12c3ccccc3C(CC1C#N)c1ccccc12 (stereo unspecified) | > 100 | > 100 | –
CNC(C)/C=C/c1c2ccccc2cc2ccccc12 (stereo unspecified) | 62.9 | > 100 | –
O=[N+]([O-])/C=C/c1c2ccccc2cc2ccccc12 | 3 | 1.5 | Activity (HL-60 [8]): Active; Activity (PBMC): Toxic; Activity (MUTU-I [11]): Active; Activity (HL-60 [9]): Active; Activity [7]: 31.43%; Activity (HL-60 [10]): Active
O=C(O)C(Cc1ccc(O)cc1)NC(=O)C1CC2c3ccccc3C1c1ccccc12 (stereo unspecified) | > 100 | – | –
CC(=O)OCC12c3ccccc3C(CC1C#N)c1ccccc12 (stereo unspecified) | 12.8 | > 100 | –
CC(C)CC(NC(=O)C1CC2c3ccccc3C1c1ccccc12)C(=O)O (stereo unspecified) | > 100 | – | –
CN(C)CC1CC2c3ccccc3C1c1ccccc12 (stereo unspecified) | > 100 | > 100 | –
CCN(CC)C(=O)C1C2c3ccccc3C(c3ccccc32)C1C(=O)N(CC)CC (stereo unspecified) | > 100 | – | –
C1=C(CN2CCCCC2)C2c3ccccc3C1c1ccccc12 | 31.5 | 10.2 | –
CCN(CC)C(=O)/C=C/c1c2ccccc2cc2ccccc12 | 21.5 | 9.3 | –
COC(=O)C1=C(C(=O)OC)C2c3ccccc3C1c1ccccc12 | > 100 | – | Activity (DG-75 [13]): inactive
CNC(=O)/C=C/C12c3ccccc3C(CC1C#N)c1ccccc12 (stereo unspecified) | > 100 | > 100 | –
CCOC(=O)C1CC2c3ccccc3C1c1ccccc12 (stereo unspecified) | 55.4 | > 100 | –
O=C(/C=C/c1c2ccccc2cc2ccccc12)N1CCCCC1 | 1.9 | > 100 | Activity (MUTU-I [11]): Active; Activity [7]: 15.44%
N#CC1CC2c3ccccc3C1(COC(=O)c1ccccc1)c1ccccc12 (stereo unspecified) | 24.5 | > 100 | –
CN(C)C(=O)C1C2c3ccccc3C(c3ccccc32)C1C(=O)N(C)C (stereo unspecified) | > 100 | – | –
O=C(O)C1CC2c3ccccc3C1c1ccccc12 (stereo unspecified) | > 100 | – | –
CC(=O)O/N=C/C12c3ccccc3C(CC1C#N)c1ccccc12 (stereo unspecified) | 34.6 | > 100 | –
N#CC1CC2c3ccccc3C1(/C=N/OC(=O)c1ccccc1)c1ccccc12 (stereo unspecified) | 80.5 | 95.3 | –
c1ccc(NCC2CC3c4ccccc4C2c2ccccc23)cc1 (stereo unspecified) | > 100 | > 100 | –
CN(C(=O)C1CC2c3ccccc3C1(C=O)c1ccccc12)C1CCCCC1 (stereo unspecified) | 40.6 | > 100 | Activity (HL-60 [8]): Active; Activity (HL-60 [9]): Active; Activity (HL-60 [10]): Active
